In ChEMBL document CHEMBL1154093, “New azoles with potent antifungal activity: design, synthesis and molecular docking” (2009):
Converted amounts (≈) assume the structure as drawn. The source made the active and inactive calls. The calls are words filed in the database; no cut-off is given here.

Columns and labels:
[1] = system: Candida albicans; test: Antifungal activity against Candida albicans after 24 hrs by serial dilution method; format: functional
Method in brief: (§1)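 NCCLS broth microdilution in RPMI 1640 buffered with 0.165 M MOPS, with strains from ATCC or clinical isolates. Compounds were dissolved in DMSO and serially diluted in medium. Yeasts were incubated at 35 °C and read at 24 h for Candida or 72 h for C. neoformans. MIC was the lowest concentration giving ≥80% turbidity inhibition versus the growth control.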

[2] = system: Aspergillus fumigatus; test: Antifungal activity against Aspergillus fumigatus after 7 days by serial dilution method; format: functional; details: 168 h
Method in brief: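 Filamentous fungus (ATCC or clinical isolate) was tested by NCCLS microdilution in MOPS-buffered (0.165 M) RPMI 1640. Compounds were dissolved in DMSO and serially diluted in medium, and growth was scored at 7 days. MIC was the lowest concentration producing ≥80% inhibition of turbidity compared with the untreated control.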

[3] = system: Nannizzia gypsea; test: Antifungal activity against Microsporum gypseum after 7 days by serial dilution method; format: functional; details: 168 h
Method in brief: (§2)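 Dermatophytes (ATCC or clinical isolates) were tested by NCCLS serial dilution in RPMI 1640 with 0.165 M MOPS, incubated at 28 °C and read at 7 days. Compounds were taken up in DMSO and diluted in medium. MIC was the lowest concentration reducing turbidity by at least 80% relative to the drug-free growth control.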

[4] = system: Candida tropicalis; test: Antifungal activity against Candida tropicalis after 24 hrs by serial dilution method; format: functional; method in brief: as §1
[5] = system: Trichophyton rubrum; test: Antifungal activity against Trichophyton rubrum after 7 days by serial dilution method; format: functional; details: 168 h; method in brief: as §2
[6] = system: Cryptococcus neoformans; test: Antifungal activity against Cryptococcus neoformans after 72 hrs by serial dilution method; format: functional; method in brief: as §1
[7] = system: Candida albicans; test: Antifungal activity against multidrug-resistant Candida albicans after 24 hrs by serial dilution method; format: functional
Method in brief: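 Broth serial dilution in 96-well plates per NCCLS recommendations; RPMI 1640 buffered with 0.165 M MOPS as medium. Compounds dissolved in DMSO, serially diluted in growth medium. Strains from ATCC or clinical isolates. Yeasts incubated at 35 °C, read at 24 h for Candida. MIC = lowest concentration giving turbidity at or below 80% inhibition versus growth control.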

[8] = system: Candida parapsilosis; test: Antifungal activity against Candida parapsilosis after 24 hrs by serial dilution method; format: functional, organism-based; method in brief: as §1

SMILES | MIC80 [1] [µg/mL] | MIC80 [2] [µg/mL] | MIC80 [3] [µg/mL] | MIC80 [4] [µg/mL] | MIC80 [5] [µg/mL] | MIC80 [6] [µg/mL] | MIC80 [7] [µg/mL] | Activity [8]
OC(CN1CCN(CCCOc2ccccc2)CC1)(Cn1cncn1)c1ccc(F)cc1F (racemic) | 0.0156 (≈ 0.0341 µM) | 32 (≈ 69.9 µM) | 4 (≈ 8.74 µM) | 0.0625 (≈ 0.137 µM) | 0.25 (≈ 0.546 µM) | 1 (≈ 2.19 µM) | 64 (≈ 140 µM) | Active
Nc1ccccc1OCCCN1CCN(CC(O)(Cn2cncn2)c2ccc(F)cc2F)CC1 (racemic) | 0.25 (≈ 0.529 µM) | 64 (≈ 135 µM) | 16 (≈ 33.9 µM) | 0.25 (≈ 0.529 µM) | 1 (≈ 2.12 µM) | 4 (≈ 8.46 µM) | 0.5 (≈ 1.06 µM) | Active
OC(CN1CCN(CCCOc2cccc(Br)c2)CC1)(Cn1cncn1)c1ccc(F)cc1F (racemic) | 0.0156 (≈ 0.0291 µM) | 4 (≈ 7.46 µM) | 0.25 (≈ 0.466 µM) | 0.0156 (≈ 0.0291 µM) | 0.0625 (≈ 0.117 µM) | 0.25 (≈ 0.466 µM) | 16 (≈ 29.8 µM) | Active
O=[N+]([O-])c1cccc(OCCCN2CCN(CC(O)(Cn3cncn3)c3ccc(F)cc3F)CC2)c1 (racemic) | 0.0625 (≈ 0.124 µM) | 32 (≈ 63.7 µM) | 0.25 (≈ 0.497 µM) | 0.0156 (≈ 0.031 µM) | 0.0625 (≈ 0.124 µM) | 0.25 (≈ 0.497 µM) | 0.25 (≈ 0.497 µM) | Active
OC(CN1CCN(CCCCCOc2ccccc2)CC1)(Cn1cncn1)c1ccc(F)cc1F (racemic) | 0.0625 (≈ 0.129 µM) | 32 (≈ 65.9 µM) | 4 (≈ 8.24 µM) | 0.0625 (≈ 0.129 µM) | 0.25 (≈ 0.515 µM) | 1 (≈ 2.06 µM) | 4 (≈ 8.24 µM) | Active
CC(C)(C)c1ccc(OCCCN2CCN(CC(O)(Cn3cncn3)c3ccc(F)cc3F)CC2)cc1 (racemic) | 0.0156 (≈ 0.0304 µM) | 2 (≈ 3.89 µM) | 0.0625 (≈ 0.122 µM) | 0.0156 (≈ 0.0304 µM) | 0.0156 (≈ 0.0304 µM) | 0.0625 (≈ 0.122 µM) | 0.125 (≈ 0.243 µM) | Active
Nc1ccc(OCCCN2CCN(CC(O)(Cn3cncn3)c3ccc(F)cc3F)CC2)cc1 (racemic) | 0.25 (≈ 0.529 µM) | 64 (≈ 135 µM) | 16 (≈ 33.9 µM) | 1 (≈ 2.12 µM) | 4 (≈ 8.46 µM) | 4 (≈ 8.46 µM) | 0.25 (≈ 0.529 µM) | Active
O=C(Nc1ccc(OCCCN2CCN(CC(O)(Cn3cncn3)c3ccc(F)cc3F)CC2)cc1)c1ccccc1 (racemic) | 0.25 (≈ 0.434 µM) | > 64 | 64 (≈ 111 µM) | 1 (≈ 1.73 µM) | 16 (≈ 27.7 µM) | 16 (≈ 27.7 µM) | 0.5 (≈ 0.867 µM) | Active
OC(CN1CCN(CCCOc2ccc(Br)cc2)CC1)(Cn1cncn1)c1ccc(F)cc1F (racemic) | 0.0156 (≈ 0.0291 µM) | 1 (≈ 1.86 µM) | 0.25 (≈ 0.466 µM) | 0.0156 (≈ 0.0291 µM) | 0.0625 (≈ 0.117 µM) | 0.25 (≈ 0.466 µM) | 0.25 (≈ 0.466 µM) | Active
O=[N+]([O-])c1ccc(OCCCN2CCN(CC(O)(Cn3cncn3)c3ccc(F)cc3F)CC2)cc1 (racemic) | 0.0625 (≈ 0.124 µM) | 32 (≈ 63.7 µM) | 1 (≈ 1.99 µM) | 0.0625 (≈ 0.124 µM) | 0.0625 (≈ 0.124 µM) | 0.25 (≈ 0.497 µM) | 0.125 (≈ 0.249 µM) | Active
OC(CN1CCN(CCCOc2ccccc2Cl)CC1)(Cn1cncn1)c1ccc(F)cc1F (racemic) | 0.0625 (≈ 0.127 µM) | 32 (≈ 65 µM) | 1 (≈ 2.03 µM) | 0.0625 (≈ 0.127 µM) | 0.25 (≈ 0.508 µM) | 1 (≈ 2.03 µM) | 16 (≈ 32.5 µM) | Active
OC(CN1CCN(CCCOc2ccc(OCc3ccccc3)cc2)CC1)(Cn1cncn1)c1ccc(F)cc1F (racemic) | 0.0625 (≈ 0.111 µM) | 2 (≈ 3.55 µM) | 0.0625 (≈ 0.111 µM) | 0.0625 (≈ 0.111 µM) | 0.0625 (≈ 0.111 µM) | 0.25 (≈ 0.444 µM) | 32 (≈ 56.8 µM) | Active
